Assay results: ChEMBL document CHEMBL1806456, “Chemistry of ecteinascidins. Part 3: preparation of 2'-N-acyl derivatives of ecteinascidin 770 and evaluation of cytotoxicity” (Bioorg Med Chem, 2011)

Tests used:
Format in all cases: functional, cell-based
DU-145 = assay: Cytotoxicity against human DU145 cells after 4 days by MTT assay; settings: DU-145, 96 h
Procedure, shortened: (§1)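 Cells seeded as single-cell suspension, 2 × 10³ cells/well, onto serially diluted compounds in microplates; cultured 4 d. Viable cells counted with a cell counting kit. IC50 taken as concentration giving 50% growth inhibition relative to untreated control.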

QG-56 = assay: Cytotoxicity against human QG56 cells after 4 days by MTT assay; settings: QG-56, 96 h; procedure, shortened: as §1
HCT-116 = assay: Cytotoxicity against human HCT116 cells after 4 days by MTT assay; settings: HCT-116, 96 h; procedure, shortened: as §1

SMILES | IC50 (DU-145) [nM] | IC50 (QG-56) [nM] | IC50 (HCT-116) [nM]
C=CCOc1cc2c(cc1OC)[C@@]1(CS[C@@H]3c4c(OC(C)=O)c(C)c5c(c4[C@@H](COC1=O)N1[C@@H]3[C@H]3c4c(cc(C)c(OC)c4OCC=C)C[C@@H]([C@@H]1C#N)N3C)OCO5)N(C(=O)c1cccc3ncccc13)CC2 | 550 | 640 | 320
COc1cc2c(cc1O)CCN(C(=O)c1ccncc1)[C@]21CS[C@@H]2c3c(OC(C)=O)c(C)c4c(c3[C@@H](COC1=O)N1[C@@H]2[C@H]2c3c(cc(C)c(OC)c3O)C[C@@H]([C@@H]1C#N)N2C)OCO4 | 0.3 | 0.2 | 0.045
C=CCOc1cc2c(cc1OC)[C@@]1(CS[C@@H]3c4c(OC(C)=O)c(C)c5c(c4[C@@H](COC1=O)N1[C@@H]3[C@H]3c4c(cc(C)c(OC)c4OCC=C)C[C@@H]([C@@H]1C#N)N3C)OCO5)N(C(=O)c1ccc(Br)cc1)CC2 | 730 | > 1000 | 480
C=CCOc1cc2c(cc1OC)[C@@]1(CS[C@@H]3c4c(OC(C)=O)c(C)c5c(c4[C@@H](COC1=O)N1[C@@H]3[C@H]3c4c(cc(C)c(OC)c4OCC=C)C[C@@H]([C@@H]1C#N)N3C)OCO5)NCC2 | 100 | 160 | 54
COc1cc2c(cc1O)CCN(C(=O)c1cccnc1)[C@]21CS[C@@H]2c3c(OC(C)=O)c(C)c4c(c3[C@@H](COC1=O)N1[C@@H]2[C@H]2c3c(cc(C)c(OC)c3O)C[C@@H]([C@@H]1C#N)N2C)OCO4 | 0.72 | 0.4 | 0.13
C=CCOc1cc2c(cc1OC)[C@@]1(CS[C@@H]3c4c(OC(C)=O)c(C)c5c(c4[C@@H](COC1=O)N1[C@@H]3[C@H]3c4c(cc(C)c(OC)c4OCC=C)C[C@@H]([C@@H]1C#N)N3C)OCO5)N(C(=O)c1ccccc1Br)CC2 | > 1000 | > 1000 | > 1000
COc1cc2c(cc1O)CCN(C(=O)c1ccnc3ccccc13)[C@]21CS[C@@H]2c3c(OC(C)=O)c(C)c4c(c3[C@@H](COC1=O)N1[C@@H]2[C@H]2c3c(cc(C)c(OC)c3O)C[C@@H]([C@@H]1C#N)N2C)OCO4 | 0.16 | 0.23 | 0.067
COc1cc2c(cc1O)CCN(C(=O)c1ccc3ncccc3c1)[C@]21CS[C@@H]2c3c(OC(C)=O)c(C)c4c(c3[C@@H](COC1=O)N1[C@@H]2[C@H]2c3c(cc(C)c(OC)c3O)C[C@@H]([C@@H]1C#N)N2C)OCO4 | 0.043 | 0.16 | 0.045
COc1cc2c(cc1O)CCN(C(=O)/C=C/c1ccccc1)[C@]21CS[C@@H]2c3c(OC(C)=O)c(C)c4c(c3[C@@H](COC1=O)N1[C@@H]2[C@H]2c3c(cc(C)c(OC)c3O)C[C@@H]([C@@H]1C#N)N2C)OCO4 | 0.24 | 0.33 | 0.053
C=CCOc1cc2c(cc1OC)[C@@]1(CS[C@@H]3c4c(OC(C)=O)c(C)c5c(c4[C@@H](COC1=O)N1[C@@H]3[C@H]3c4c(cc(C)c(OC)c4OCC=C)C[C@@H]([C@@H]1C#N)N3C)OCO5)N(C(=O)c1cccc([N+](=O)[O-])c1)CC2 | 270 | 520 | 180
COc1cc2c(cc1O)CCN(C(=O)c1cccc([N+](=O)[O-])c1)[C@]21CS[C@@H]2c3c(OC(C)=O)c(C)c4c(c3[C@@H](COC1=O)N1[C@@H]2[C@H]2c3c(cc(C)c(OC)c3O)C[C@@H]([C@@H]1C#N)N2C)OCO4 | 0.73 | 0.43 | 0.14
C=CCOc1cc2c(cc1OC)[C@@]1(CS[C@@H]3c4c(OC(C)=O)c(C)c5c(c4[C@@H](COC1=O)N1[C@@H]3[C@H]3c4c(cc(C)c(OC)c4OCC=C)C[C@@H]([C@@H]1C#N)N3C)OCO5)N(CC=C)CC2 | > 1000 | > 1000 | 620
C=CCOc1cc2c(cc1OC)[C@@]1(CS[C@@H]3c4c(OC(C)=O)c(C)c5c(c4[C@@H](COC1=O)N1[C@@H]3[C@H]3c4c(cc(C)c(OC)c4OCC=C)C[C@@H]([C@@H]1C#N)N3C)OCO5)N(C(=O)c1ccccc1)CC2 | 540 | 690 | 190
COc1cc2c(cc1O)CCN(C(=O)/C=C/c1ccc([N+](=O)[O-])cc1)[C@]21CS[C@@H]2c3c(OC(C)=O)c(C)c4c(c3[C@@H](COC1=O)N1[C@@H]2[C@H]2c3c(cc(C)c(OC)c3O)C[C@@H]([C@@H]1C#N)N2C)OCO4 | 0.81 | 2.4 | 0.6
C=CCOc1cc2c(cc1OC)[C@@]1(CS[C@@H]3c4c(OC(C)=O)c(C)c5c(c4[C@@H](COC1=O)N1[C@@H]3[C@H]3c4c(cc(C)c(OC)c4OCC=C)C[C@@H]([C@@H]1C#N)N3C)OCO5)N(C(=O)/C=C/c1ccc([N+](=O)[O-])cc1)CC2 | 7500 | 8500 | 520
C=CCOc1cc2c(cc1OC)[C@@]1(CS[C@@H]3c4c(OC(C)=O)c(C)c5c(c4[C@@H](COC1=O)N1[C@@H]3[C@H]3c4c(cc(C)c(OC)c4O)C[C@@H]([C@@H]1C#N)N3C)OCO5)NCC2 | 7.1 | 12 | 2.4
C=CCOc1cc2c(cc1OC)[C@@]1(CS[C@@H]3c4c(OC(C)=O)c(C)c5c(c4[C@@H](COC1=O)N1[C@@H]3[C@H]3c4c(cc(C)c(OC)c4OCC=C)C[C@@H]([C@@H]1C#N)N3C)OCO5)N(C(=O)c1c[nH]c3ccccc13)CC2 | > 1000 | > 1000 | 0.45
C=CCOc1cc2c(cc1OC)[C@@]1(CS[C@@H]3c4c(OC(C)=O)c(C)c5c(c4[C@@H](COC1=O)N1[C@@H]3[C@H]3c4c(cc(C)c(OC)c4OCC=C)C[C@@H]([C@@H]1C#N)N3C)OCO5)N(C(=O)c1ccncc1)CC2 | 590 | 790 | 280
COc1cc2c(cc1O)CCN[C@]21CS[C@@H]2c3c(OC(C)=O)c(C)c4c(c3[C@H](COC1=O)N1[C@@H]2[C@H]2c3c(cc(C)c(OC)c3O)C[C@@H]([C@@H]1C#N)N2C)OCO4 [ECTEINASCIDIN 770] | 0.81 | 2.4 | 0.6
COc1cc2c(cc1O)CCN(C(=O)c1ccccc1)[C@]21CS[C@@H]2c3c(OC(C)=O)c(C)c4c(c3[C@@H](COC1=O)N1[C@@H]2[C@H]2c3c(cc(C)c(OC)c3O)C[C@@H]([C@@H]1C#N)N2C)OCO4 | 1.1 | 1 | 0.37
C=CCOc1cc2c(cc1OC)[C@@]1(CS[C@@H]3c4c(OC(C)=O)c(C)c5c(c4[C@@H](COC1=O)N1[C@@H]3[C@H]3c4c(cc(C)c(OC)c4OCC=C)C[C@@H]([C@@H]1C#N)N3C)OCO5)N(C(=O)c1ccc([N+](=O)[O-])cc1)CC2 | 590 | 790 | 260
C=CCOc1cc2c(cc1OC)[C@@]1(CS[C@@H]3c4c(OC(C)=O)c(C)c5c(c4[C@@H](COC1=O)N1[C@@H]3[C@H]3c4c(cc(C)c(OC)c4OCC=C)C[C@@H]([C@@H]1C#N)N3C)OCO5)N(C(=O)c1cccnc1)CC2 | 680 | > 1000 | 390
COc1cc2c(cc1O)CCN(C(=O)c1ccc([N+](=O)[O-])cc1)[C@]21CS[C@@H]2c3c(OC(C)=O)c(C)c4c(c3[C@@H](COC1=O)N1[C@@H]2[C@H]2c3c(cc(C)c(OC)c3O)C[C@@H]([C@@H]1C#N)N2C)OCO4 | 1 | 1.1 | 0.38
C=CCOc1cc2c(cc1OC)[C@@]1(CS[C@@H]3c4c(OC(C)=O)c(C)c5c(c4[C@@H](COC1=O)N1[C@@H]3[C@H]3c4c(cc(C)c(OC)c4OCC=C)C[C@@H]([C@@H]1C#N)N3C)OCO5)N(C(=O)c1ccnc3ccccc13)CC2 | 420 | 420 | 310
C=CCOc1cc2c(cc1OC)[C@@]1(CS[C@@H]3c4c(OC(C)=O)c(C)c5c(c4[C@@H](COC1=O)N1[C@@H]3[C@H]3c4c(cc(C)c(OC)c4OCC=C)C[C@@H]([C@@H]1C#N)N3C)OCO5)N(C(=O)c1ccc3ncccc3c1)CC2 | 180 | 260 | 150
C=CCN1CCc2cc(O)c(OC)cc2[C@@]12CS[C@@H]1c3c(OC(C)=O)c(C)c4c(c3[C@@H](COC2=O)N2[C@@H]1[C@H]1c3c(cc(C)c(OC)c3O)C[C@@H]([C@@H]2C#N)N1C)OCO4 | 1.2 | 1.8 | 0.5
C=CCOc1cc2c(cc1OC)[C@@]1(CS[C@@H]3c4c(OC(C)=O)c(C)c5c(c4[C@@H](COC1=O)N1[C@@H]3[C@H]3c4c(cc(C)c(OC)c4OCC=C)C[C@@H]([C@@H]1C#N)N3C)OCO5)N(C(=O)/C=C/c1ccccc1)CC2 | > 1000 | > 1000 | 630
COc1cc2c(cc1O)CCN(C(=O)c1cccc3ncccc13)[C@]21CS[C@@H]2c3c(OC(C)=O)c(C)c4c(c3[C@@H](COC1=O)N1[C@@H]2[C@H]2c3c(cc(C)c(OC)c3O)C[C@@H]([C@@H]1C#N)N2C)OCO4 | 0.92 | 0.36 | 0.086
C=CCOc1c(OC)c(C)cc2c1[C@@H]1[C@@H]3[C@@H]4SC[C@]5(C(=O)OC[C@H](c6c7c(c(C)c(OC(C)=O)c64)OCO7)N3[C@@H](C#N)[C@H](C2)N1C)c1cc(OC)c(O)cc1CCN5C(=O)/C=C/c1ccc([N+](=O)[O-])cc1 | 5 | 9.8 | 2.7
COc1cc2c(cc1O)CCN(C(=O)c1c[nH]c3ccccc13)[C@]21CS[C@@H]2c3c(OC(C)=O)c(C)c4c(c3[C@@H](COC1=O)N1[C@@H]2[C@H]2c3c(cc(C)c(OC)c3O)C[C@@H]([C@@H]1C#N)N2C)OCO4 | 0.45 | 0.46 | 0.16
